Structures are written as SMILES.

Format in all cases: functional
The species entered for experiment [1] is Rattus norvegicus. The experiment in a line: Percent inhibition of [14C]acetate incorporation into CO2, after incubation with rat liver slices at a concentration of 0.005 M. The essentials:
(§1)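 Rat liver slices (250 mg) were incubated with and without compound in 4 mL Krebs-Ringer bicarbonate buffer, pH 7.4, containing 4 mM [2-14C]acetate and flushed with 95% O2-5% CO2. 14C incorporation into CO2, long-chain fatty acids and cholesterol was measured and compared against incubations without compound. Values are arithmetic means of three determinations.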

Experiment [2] is filed under the species Rattus norvegicus. Nature of the experiment: Percent inhibition of [14C]acetate incorporation into cholesterol, after incubation with rat liver slices, at a concentration of 0.005 M. The essentials: as §1
The species named for experiment [3] is Rattus norvegicus. The experiment in a line: Percent inhibition of [14C]acetate incorporation into long-chain fatty acids, after incubation with rat liver slices, at a concentration of 0.005 M. The essentials:
as §1

The species entered for experiment [4] is Rattus norvegicus. The experiment in a line: Percent inhibition of [14C]-acetate incorporation into CO2, after incubation with rat liver slices at a concentration of 0.0005 M. The method in brief:
as §1

Experiment [5] is filed under the species Rattus norvegicus. Nature of the experiment: Percent inhibition of [14C]acetate incorporation into cholesterol, after incubation with rat liver slices, at a concentration of 0.0005 M. The essentials:
as §1

The species entered for experiment [6] is Rattus norvegicus. Nature of the experiment: Percent inhibition of [14C]acetate incorporation into long-chain fatty acids, after incubation with rat liver slices, at a concentration of 0.0005 M. The method in brief: as §1

For orientation: Inhibition means the share of the control response that was lost under treatment. Lower therefore signals little suppression. Take `CC1(CC(=O)O)OC(=O)[C@@H]2CCCC[C@H]21` (some centres undefined): the Inhibition in experiment [1] is listed as 37%; in experiment [2], 42%; in experiment [3] it was 67%.

On to `CCC1(C)OC(=O)c2ccccc21` (centres undefined), for which the Inhibition in experiment [4] was <10%; in experiment [1], 86%; in experiment [5], 22%; in experiment [2], 99%; in experiment [6] it was 29%; in experiment [3] it was 99%.

On to `CC1(CC(=O)O)OC(=O)C2=C1CCCC2` (centres undefined), for which the figures for the Inhibition in experiment [1], in experiment [2] and in experiment [3] were 45%, 63% and 83%, respectively.

In the case of `CC1(CC(=O)O)OC(=O)c2ccccc21` (centres undefined), the Inhibition in experiment [1] was <10%; in experiment [2], 48%; in experiment [3] it was 54%.

In the case of `CCC1(C)OC(=O)C2=C1CCCC2` (centres undefined), the Inhibition is on record as 63% in experiment [1], 81% in experiment [2] and 81% in experiment [3].

For the compound `CC1(CC(=O)O)OC(=O)[C@H]2CCCC[C@H]21` (some centres undefined), the figures for the Inhibition in experiment [1], in experiment [2] and in experiment [3] were 23%, 30% and 34%, respectively.

Regarding `CC(O)(CC(=O)O)CC(=O)O` [MEGLUTOL], the Inhibition in experiment [1] is recorded as <10%; in experiment [2] it was 12%; in experiment [3], <10%.
